Experimental data reported in ChEMBL document CHEMBL5724801, “EUbOPEN Chemogenomics Library - Multiplex” (2024).
Values joined by “and” are separate entries in the source; they are usually repeats but may differ in a detail not shown here. Equal entries are not always repeated.

Test system: Fibroblast
Test: Multiplex assay against human fibroblast
Type: toxicity, cell-based
Procedure, shortened: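 Tubulin, mitochondrial-mass and membrane-permeability phenotypes are per cents of healthy-nucleus cells. Cells were gated by CellPathfinder machine learning into Hoechst high-intensity objects or normal cells, normal cells into healthy, pyknosed or fragmented nuclei, and pyknosed cells into mitotic or apoptotic. Before that, live cells stained at seeding with Hoechst33342, BioTracker Green Microtubule Cytoskeleton Dye, MitoTracker Red and Annexin V Alexa Fluor 680 were imaged on a CQ1 microscope at 37°C and 5% CO2 after compound addition.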

[1] = 12 h, 1 µM, compound concentration 1 uM
[2] = 12 h, 10 µM, compound concentration 10 uM
[3] = 24 h, 1 µM, compound concentration 1 uM
[4] = 24 h, 10 µM, compound concentration 10 uM
[5] = 48 h, 1 µM, compound concentration 1 uM
[6] = 48 h, 10 µM, compound concentration 10 uM

CC(N)C1CCC(C(=O)Nc2ccncc2)CC1 (stereo not drawn)
Population Fragmented Nuclei (%) [1]: 12.67% and 4.31% | Population Healthy Nuclei (%) [1]: 64.25% and 88.36% | Population Hoechst High Intensity Objects (%) [1]: 0% | Population Membrane Permeable-Phenotype (%) [1]: 2.82% and 2.93% | Population Mitochondria Different-Phenotype (%) [1]: 7.75% and 8.29% | Population Mitotic Cells (%) [1]: 94.12% and 82.35% | Population Normal (%) [1]: 100% | Population Tubulin-Different-Phenotype (%) [1]: 11.27% and 12.2% | Total Cell Count [1]: 221 and 232 | Population Apoptotic (%) [2]: 19.3% and 38.89% | Population Fragmented Nuclei (%) [2]: 9.18% and 4.02% | Population Healthy Nuclei (%) [2]: 63.29% and 85.63% | Population Hoechst High Intensity Objects (%) [2]: 0% | Population Membrane Permeable-Phenotype (%) [2]: 3.05% and 0% | Population Mitochondria Different-Phenotype (%) [2]: 10.69% and 10.07% | Population Mitotic Cells (%) [2]: 80.7% and 61.11% | Population Normal (%) [2]: 100% | Population Pyknosed Nuclei (%) [2]: 27.54% and 10.34% | Population Tubulin-Different-Phenotype (%) [2]: 10.69% and 8.05% | Total Cell Count [2]: 207 and 174 | Population Apoptotic (%) [3]: 11.11% and 33.33% | Population Fragmented Nuclei (%) [3]: 6.64% and 2.82% | Population Healthy Nuclei (%) [3]: 78.42% and 89.92% | Population Hoechst High Intensity Objects (%) [3]: 0% | Population Membrane Permeable-Phenotype (%) [3]: 4.23% and 2.69% | Population Mitochondria Different-Phenotype (%) [3]: 0.53% and 5.83% | Population Mitotic Cells (%) [3]: 88.89% and 66.67% | Population Normal (%) [3]: 100% | Population Pyknosed Nuclei (%) [3]: 14.94% and 7.26% | Population Tubulin-Different-Phenotype (%) [3]: 7.41% and 11.66% | Total Cell Count [3]: 241 and 248 | Population Apoptotic (%) [4]: 18.18% and 44.44% | Population Fragmented Nuclei (%) [4]: 6.51% and 6.08% | Population Healthy Nuclei (%) [4]: 78.14% and 88.95% | Population Hoechst High Intensity Objects (%) [4]: 0% | Population Membrane Permeable-Phenotype (%) [4]: 2.38% and 0% | Population Mitochondria Different-Phenotype (%) [4]: 4.76% and 8.07% | Population Mitotic Cells (%) [4]: 81.82% and 55.56% | Population Normal (%) [4]: 100% | Population Tubulin-Different-Phenotype (%) [4]: 13.69% and 11.8% | Total Cell Count [4]: 215 and 181 | Population Apoptotic (%) [5]: 30.77% and 83.33% | Population Fragmented Nuclei (%) [5]: 11.15% and 6.02% | Population Healthy Nuclei (%) [5]: 83.85% and 91.57% | Population Hoechst High Intensity Objects (%) [5]: 0% | Population Membrane Permeable-Phenotype (%) [5]: 0.92% and 3.07% | Population Normal (%) [5]: 100% | Population Pyknosed Nuclei (%) [5]: 5% and 2.41% | Population Tubulin-Different-Phenotype (%) [5]: 3.21% and 10.09% | Total Cell Count [5]: 260 and 249 | Population Apoptotic (%) [6]: 50% and 33.33% | Population Fragmented Nuclei (%) [6]: 10.31% and 6.56% | Population Healthy Nuclei (%) [6]: 86.64% and 90.16% | Population Hoechst High Intensity Objects (%) [6]: 0% | Population Membrane Permeable-Phenotype (%) [6]: 0.44% and 0.61% | Population Mitotic Cells (%) [6]: 50% and 66.67% | Population Normal (%) [6]: 100% | Population Pyknosed Nuclei (%) [6]: 3.05% and 3.28% | Population Tubulin-Different-Phenotype (%) [6]: 3.08% and 11.52% | Total Cell Count [6]: 262 and 183

CCC(=N\O)/C(C)=C/c1ccc(F)cc1 [A-079]
Population Apoptotic (%) [1]: 15.91% and 23.08% | Population Fragmented Nuclei (%) [1]: 8.18% and 2.86% | Population Healthy Nuclei (%) [1]: 71.82% and 82.29% | Population Hoechst High Intensity Objects (%) [1]: 0% | Population Membrane Permeable-Phenotype (%) [1]: 3.16% and 4.86% | Population Mitochondria Different-Phenotype (%) [1]: 3.16% and 9.72% | Population Mitotic Cells (%) [1]: 84.09% and 76.92% | Population Normal (%) [1]: 100% | Population Pyknosed Nuclei (%) [1]: 20% and 14.86% | Population Tubulin-Different-Phenotype (%) [1]: 10.13% and 14.58% | Total Cell Count [1]: 220 and 175 | Population Apoptotic (%) [2]: 11.32% and 27.78% | Population Fragmented Nuclei (%) [2]: 6.99% and 5.71% | Population Healthy Nuclei (%) [2]: 64.52% and 81.43% | Population Hoechst High Intensity Objects (%) [2]: 0% | Population Membrane Permeable-Phenotype (%) [2]: 5.83% and 7.02% | Population Mitochondria Different-Phenotype (%) [2]: 5% and 9.65% | Population Mitotic Cells (%) [2]: 88.68% and 72.22% | Population Normal (%) [2]: 100% | Population Pyknosed Nuclei (%) [2]: 28.49% and 12.86% | Population Tubulin-Different-Phenotype (%) [2]: 13.33% and 21.93% | Total Cell Count [2]: 186 and 140 | Population Apoptotic (%) [3]: 15.15% and 10.53% | Population Fragmented Nuclei (%) [3]: 10% and 1.7% | Population Healthy Nuclei (%) [3]: 75.65% and 87.5% | Population Hoechst High Intensity Objects (%) [3]: 0% | Population Membrane Permeable-Phenotype (%) [3]: 2.3% and 3.25% | Population Mitochondria Different-Phenotype (%) [3]: 2.87% and 6.49% | Population Mitotic Cells (%) [3]: 84.85% and 89.47% | Population Normal (%) [3]: 100% | Population Pyknosed Nuclei (%) [3]: 14.35% and 10.8% | Population Tubulin-Different-Phenotype (%) [3]: 10.92% and 9.74% | Total Cell Count [3]: 230 and 176 | Population Apoptotic (%) [4]: 17.14% and 20.83% | Population Fragmented Nuclei (%) [4]: 8.85% and 6.62% | Population Healthy Nuclei (%) [4]: 72.92% and 77.48% | Population Hoechst High Intensity Objects (%) [4]: 0% | Population Membrane Permeable-Phenotype (%) [4]: 10.71% and 3.42% | Population Mitochondria Different-Phenotype (%) [4]: 7.86% and 4.27% | Population Mitotic Cells (%) [4]: 82.86% and 79.17% | Population Normal (%) [4]: 100% | Population Pyknosed Nuclei (%) [4]: 18.23% and 15.89% | Population Tubulin-Different-Phenotype (%) [4]: 19.29% and 19.66% | Total Cell Count [4]: 192 and 151 | Population Apoptotic (%) [5]: 46.15% and 36.36% | Population Fragmented Nuclei (%) [5]: 10.24% and 4.69% | Population Healthy Nuclei (%) [5]: 84.65% and 89.58% | Population Hoechst High Intensity Objects (%) [5]: 0% | Population Membrane Permeable-Phenotype (%) [5]: 0.47% and 4.65% | Population Mitotic Cells (%) [5]: 53.85% and 63.64% | Population Normal (%) [5]: 100% | Population Pyknosed Nuclei (%) [5]: 5.12% and 5.73% | Total Cell Count [5]: 254 and 192 | Population Apoptotic (%) [6]: 20% and 36.36% | Population Fragmented Nuclei (%) [6]: 12.33% and 5.62% | Population Healthy Nuclei (%) [6]: 80.82% and 87.5% | Population Hoechst High Intensity Objects (%) [6]: 0% | Population Membrane Permeable-Phenotype (%) [6]: 1.69% and 6.43% | Population Mitotic Cells (%) [6]: 80% and 63.64% | Population Normal (%) [6]: 100% | Population Pyknosed Nuclei (%) [6]: 6.85% and 6.88% | Population Tubulin-Different-Phenotype (%) [6]: 6.78% and 17.86% | Total Cell Count [6]: 219 and 160
